From ChEMBL document CHEMBL2331546, “The structure of anthracycline derivatives determines their subcellular localization and cytotoxic activity” (ACS Med Chem Lett, 2013) come the findings set out here.

By IC50 is commonly meant the point on the concentration scale where inhibition reaches its midpoint. A lower IC50 goes with greater potency.

Activity calls are given as the source filed them. No cut-off for these calls is given here.

One data set concerns MCF7. Briefly: Cytotoxicity against human MCF7 cells after 24 hrs by XTT assay. Format: functional, cell-based. To be noted: MCF7, 24 h. The gist of the method: (§1)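 Cells seeded at ~5 × 10^3 per well, exposed to drug at concentrations up to 60 μM for 24 h; viability read by XTT assay and IC50 values derived.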
Background: Tetrazolium assays rely on reduction of a dye to a coloured formazan, in cell work by metabolically active cells.

Data set [1] can be described thus: Cellular uptake in mouse DA-3 cell nucleus at 10 uM after 10 hrs by DRAQ5 deep red staining-based confocal microscopic analysis. Format: ADME. To be noted: da-3, 10 h.
Data set [2] is described as follows: Displacement of YOYO1 from phage lambda DNA by FID assay. On the set-up: species or system Enterobacteria phage lambda. The gist of the method: (§2)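 Run at 37 °C; each well held 500 ng phage lambda DNA (48 Kb) with either SYBR safe (final dilution 1:10000) or YOYO-1 (one dye molecule per 40 base pairs) and test compound at up to 40 μM; dye fluorescence displacement gave IC50.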

A short description of data set [3]: Displacement of SYBR from phage lambda DNA by FID assay. On the set-up: species or system Enterobacteria phage lambda. The gist of the method: as §2
Data set [4] in a line: Cellular uptake in mouse DA-3 cell nucleus at 10 uM after 30 mins by DRAQ5 deep red staining-based confocal microscopic analysis relative to control. Format: ADME. As to conditions: da-3, 0.5 h.
Data set [5] relates to DA-3. Briefly: (§3) Cytotoxicity against mouse DA-3 cells assessed as reduction in cell viability at 20 uM after 180 mins by XTT assay relative to control. Type of data set: functional. The gist of the method: (§4)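 DA3 cells incubated with 20 μM anthracycline; XTT viability measured after 60, 120 and 180 min of incubation; percentage cell death expressed relative to untreated control cells (set as 100% viability).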

A short description of data set [6]: Cytotoxicity against mouse DA-3 cells after 24 hrs by XTT assay. Format: functional, cell-based. To be noted: DA-3, 24 h. The gist of the method:
as §1

A short description of data set [7]: Cellular uptake in mouse DA-3 cell mitochondria at 10 uM after 30 mins by mitotracker red staining-based confocal microscopic analysis. Format: ADME. As to conditions: da-3, 0.5 h.
The nature of data set [8]: Cellular uptake in mouse DA-3 cell lysosome at 10 uM after 10 hrs by LysoTracker green staining-based confocal microscopic analysis. As to conditions: da-3, 10 h. Type of data set: ADME.
The nature of data set [9]: Cellular uptake in mouse DA-3 cell mitochondria at 10 uM after 10 hrs by mitotracker red staining-based confocal microscopic analysis. Type of data set: ADME. To be noted: da-3, 10 h.
A short description of data set [10]: Cytotoxicity against human ES2 cells after 24 hrs by XTT assay. Type of data set: functional, cell-based. To be noted: ES-2, 24 h. The gist of the method:
as §1

The next data set concerns SK-OV-3. The data set is described as follows: Cytotoxicity against human SKOV3 cells after 24 hrs by XTT assay. Type of data set: functional, cell-based. To be noted: SK-OV-3, 24 h. An outline of the steps: as §1
The subject of data set [11] is Enterobacteria phage lambda. The data set is described as follows: Ratio of idarubicin IC50 to compound IC50 for displacement of YOYO1 from phage lambda DNA.
A short description of data set [12]: Cytotoxicity against mouse DA-3 cells assessed as reduction in cell viability at 20 uM after 6 hrs by XTT assay relative to control. Type of data set: functional.
Data set [13] is described as follows: Cellular uptake in mouse DA-3 cell lysosome at 10 uM after 30 mins by LysoTracker green staining-based confocal microscopic analysis relative to control. To be noted: da-3, 0.5 h. Format: ADME.
For data set [14], the system named is Enterobacteria phage lambda. Briefly: Ratio of doxorubicin IC50 to compound IC50 for displacement of SYBR from phage lambda DNA.
Data set [15] deals with DA-3. Briefly: Cytotoxicity against mouse DA-3 cells assessed as reduction in cell viability at 20 uM by XTT assay. Type of data set: functional, cell-based. An outline of the steps: as §4
The subject of data set [16] is Enterobacteria phage lambda. The data set is described as follows: Ratio of idarubicin IC50 to compound IC50 for displacement of SYBR from phage lambda DNA.
Data set [17] can be described thus: Cellular uptake in mouse DA-3 cell lysosome at 10 uM after 30 mins by LysoTracker red staining-based confocal microscopic analysis relative to control. Type of data set: ADME. To be noted: da-3, 0.5 h.
A short description of data set [18]: Cellular uptake in mouse DA-3 cell cytoplasm at 10 uM after 30 mins by confocal microscopic analysis. Type of data set: ADME, cell-based. As to conditions: da-3, 0.5 h.
Data set [19] deals with DA-3. Briefly: Cytotoxicity against mouse DA-3 cells assessed as reduction in cell viability at 20 uM after 60 mins by XTT assay. Type of data set: functional, cell-based. The gist of the method: as §4
The nature of data set [20]: as §3. Format: functional. An outline of the steps:
as §4

As for `COc1cccc2c1C(=O)c1c(O)c3c(c(O)c1C2=O)C[C@@](O)(C(=O)CO)C[C@@H]3O[C@H]1C[C@H](N)[C@H](O)[C@H](C)O1` [DOXORUBICIN], the IC50 was greater than 60 µM with MCF7; 0.6 µM in [2]; 0.73 µM in data set [3]; 4 µM in [6]; greater than 60 µM in [10]; 55.7 µM in the data set on SK-OV-3. Besides, the Drug uptake entry in [1] is “Active”; in data set [4], 41.43%; in [7], “Not Active”; in data set [8] it was “Active”; in [9], “Active”; in data set [13], 27.55%. Further, the result in the data set on DA-3 [5] was inactive. In addition, in [11], the Ratio IC50 is 3. Further, the Activity in [12] was found to be 12%.
For the molecule `CC(=O)[C@]1(O)Cc2c(O)c3c(c(O)c2[C@@H](O[C@H]2C[C@H](N)[C@H](O)[C@H](C)O2)C1)C(=O)c1ccccc1C3=O` [IDARUBICIN], the figures for the Ratio IC50 in data set [14], in data set [11] and in [16] were 5, 3 and 5, respectively. The IC50 in the data set on MCF7 turned out to be 7.3 µM; in data set [2], 1.97 µM; in [3], 0.89 µM; in data set [6] it was 2.3 µM; in data set [10] it was 3.2 µM; in the data set on SK-OV-3, 4.5 µM. Further, in the data set on DA-3 [15], the outcome was Active. Besides, the Drug uptake entry was “Not Active” in [7] and 83.2% in data set [13].
Consider `Cc1c(O)c2c(c(O)c1CO[C@H]1C[C@H](N)[C@@H](O)[C@H](C)O1)C(=O)c1ccccc1C2=O`, for which the IC50 was 17.2 µM in the data set with MCF7; greater than 40 µM in data set [2]; greater than 40 µM in data set [3]; 17.5 µM in data set [6]; 17.7 µM in [10]; 16.3 µM with SK-OV-3. Further, the Drug uptake in data set [17] is 84.48%; in [18], “Active”; in [4] it was “Not Active”; in [7] it was “Not Active”.
With `C[C@@H]1O[C@@H](OCc2cc(O)c3c(c2)C(=O)c2cccc(O)c2C3=O)C[C@H](N)[C@H]1O`, the IC50 in the data set on MCF7 was 23.6 µM; in [2], greater than 40 µM; in data set [3] it was greater than 40 µM; in data set [6], 7.9 µM; in [10], 6.8 µM; in the data set on SK-OV-3, 11.1 µM. Moreover, the outcome in the data set on DA-3 [19] was Active. The Drug uptake in [17] was 67.12%; in [18], “Active”; in data set [4] it was “Not Active”; in data set [7], “Not Active”. In addition, in [20], the Activity worked out at 100%.
On to `COc1cccc2c1C(=O)c1c(O)c3c(c(O)c1C2=O)C[C@@](O)(C(C)=O)C[C@@H]3O[C@H]1C[C@H](N)[C@H](O)[C@H](C)O1` [DAUNORUBICIN], for which the IC50 with MCF7 was determined as 33.9 µM; in [2], 0.84 µM; in [3] it was 0.14 µM; in data set [6] it was 1.9 µM; in data set [10] it was 25.5 µM; in the data set with SK-OV-3, 20.6 µM. Moreover, the outcome in the data set on DA-3 [19] was Active. Further, the figures for the Drug uptake entry in data set [4] and in data set [13] were “Not Active” and 83.19%, respectively. In addition, in data set [20], the Activity is reported as 80%.
